An excerpt weighted towards active compounds, which were near 4.4% of everything screened.
HIF act: HIF pathway transcriptional activators, primary screen, cell-based, U2OS HRE-luciferase, luminescence | U2OS HRE-luciferase reporter; normalized: DMSO 0%, desferrioxamine 100% | activation, % at 7.5 µM (by protocol) | 300,000 tested, 0.32% active;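 active means mean activation of at least 10% of the iron chelator positive control signal, with at least half of replicates also reaching 10%; inconclusive means mean and replicate majority disagree about reaching 10%; inactive means mean and most replicates under 10%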
HSF1 activator: HSF-1 activators, primary screen, NIH3T3-HGL cells, MG132 stress, luminescence, single point; activation, % at 9 µM; NIH3T3-HGL HSF-1 luciferase reporter, 8 h; 100% = twice DMSO control signal; 300,000 tested, 1.7% active; AID 504408, 2011;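 active means mean replicate activation of at least 50% with a set share of replicates each reaching 50%; inconclusive means only one of those two conditions met; inactive means mean below 50% and too few replicates reaching it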
T cruzi repl: inhibitors of intracellular T. cruzi growth, primary screen, luminescence, NIH3T3 host cells; T. cruzi beta-gal in NIH3T3, 90 h; inhibition, % (test concentration not listed); 300,000 tested, 1.4% active;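 active means mean inhibition across valid replicates above about 55%, limit read from the data; inconclusive means mean below that limit but half or more replicates reach it; inactive means mean below it, under half of replicates reach it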;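 further: signal also drops with host cell toxicity which is not excluded here; higher percent means less beta-gal luminescence so fewer parasites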
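System – NIH/3T3 host cells with β-galactosidase reporter T. cruzi · Doses – single 50 nL compound addition per well in DMSO · Reagent – 5000 T. cruzi trypomastigotes/well · Medium – Low-serum DMEM with 2% FBS · Timing – ≥90 h infection period, 3 h prior cell attachment · Evaluation – parasite load inhibition, % · Technique – GalScreen luminescence, 60 min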
Calb FLC: C. albicans growth inhibition with fluconazole, primary screen, CaCi-2 strain, Alamar Blue fluorescence; C. albicans CaCi-2 (fluconazole-resistant clinical isolate) + fluconazole, 48 h; growth inhibition, % (concentration not given with the values); 300,000 tested, 0.57% active;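 active means growth inhibition above about 58% in most replicates, limit read from the data, passing the limit was not always enough; inconclusive means exactly half the replicates above a set limit; inactive means most replicates below a set limit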;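 further: all wells also contain fluconazole at 8 µg/ml as a sub-toxic cotreatment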
HSF1 inhib: HSF1 inhibitors in luciferase reporter cells, primary screen, cell-based, NIH3T3, luminescence; NIH3T3-HGL HSE-luciferase, MG132-induced, luminescence 8 h; stronger effect = lower value; activity change, negative = inhibition, % at 7.5 µM (by protocol); 300,000 tested, 0.77% active;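 active means more than half of replicate wells show activity change below -50%, luminescence cut by over half; inconclusive means some wells, but at most half, below -50%; inactive means no replicate well below -50%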;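 further: luciferase reports HSF-1 transcriptional activity via heat shock element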
Hits are given with their value; . = inactive; ? = inconclusive; / = no result given.

SMILES	HIF act	HSF1 activator	T cruzi repl	Calb FLC	HSF1 inhib
Nc1nc(CSC(=S)N2CCOCC2)nc(Nc2ccccc2)n1	.	.	.	.	.
CCOC(=O)C1C(=O)CC(C)(O)C(C(=O)OCC)C1c1ccc(NC(C)=O)cc1 (stereo not drawn)	.	.	.	.	.
Cc1csc(=O)n1CC(=O)OCC(=O)Nc1cc(S(=O)(=O)N2CCOCC2)ccc1Cl	.	.	.	.	.
Cn1ccc(C(=O)Nc2cccnc2Cl)n1	.	.	.	.	.
Cc1[nH][nH]c(=O)c1C=NCc1cccs1	.	69	.	.	.
OCc1ncc(-c2ccccc2)s1	.	.	.	.	.
c1ccc(Nc2cccc3c(Nc4ccccc4)cccc23)cc1	.	.	56.1	.	.
CC(=O)Nc1ccc(S(=O)(=O)N(C)CC(=O)OCC(=O)N(C)c2ccccc2)cc1	.	.	.	.	.
O=[N+]([O-])c1ccc(/C=C2\CCC(C3=CCCC3)=C2N2CCOCC2)cc1	.	61	.	.	.
COc1ccc(CN2CCN(C(=O)CC(C)C)CC2)cc1	.	.	.	.	.
CCOC(=O)Cn1nnnc1C(CC)N(Cc1cccs1)Cc1cc2cc(C)ccc2[nH]c1=O (stereo not drawn)	.	.	.	.	.
O=C(CN1C(=O)CCC1=O)Nc1nc2c(F)cc(F)cc2s1	.	.	.	.	.
Cc1cccc(NC(=S)NC(=O)c2ccc(Br)o2)c1C	.	91.9	.	.	.
S=C(Nc1ccccc1)Nc1ccc(Cl)cn1	.	78	.	.	.
O=C(Nc1ccc2ccccc2c1)C(c1ccccc1)C1CCCC1 (stereo not drawn)	.	.	63.7	.	.
CCCCc1c(C)nc(N)[nH]c1=O	19.8	.	.	.	.
O=c1c(Cl)c(N2CCN(c3ccc(F)cc3)CC2)cnn1C12CC3CC(CC(C3)C1)C2	.	.	63	.	.
O=C(C1=C[C@@H](c2csc3ccccc23)C[C@@H](OCc2ccc(CO)cc2)O1)N1CCN(Cc2ccccc2)CC1	.	.	68	.	.
O=C(O)/C=C/C(=O)Nc1ccc(Cc2ccc(NC(=O)/C=C/C(=O)O)cc2)cc1	.	.	.	.	.
COc1ccc(N(C(=O)Cn2nnc(-c3ccc(C)o3)n2)C(C(=O)NC2CCCC2)c2ccncc2)cc1 (stereo not drawn)	.	.	.	.	.
OCC1(CCCc2ccccc2)CCN(Cc2cnc(N3CCOCC3)s2)CC1	.	.	59	.	.
Cc1[nH]c2ccccc2c1/C=N/Nc1cccc(C(=O)O)c1	.	.	.	.	.
CC(CCc1ccccc1)NC(=O)c1ccc(NC(=O)c2ccccc2)cc1 (stereo not drawn)	.	.	.	.	.
CN(C)NC1=CC(=[N+]2CCCC2)CC(C)(C)C1	.	.	.	.	.
CC1CC2(CCCCC2)Nc2ccc3ccccc3c21 (stereo not drawn)	.	57.7	.	/	.
SMILES	HIF act	HSF1 activator	T cruzi repl	Calb FLC	HSF1 inhib
CN1C(=O)C(CC(=O)Nc2ccc(Cl)cc2)N(Cc2ccco2)C1=S (stereo not drawn)	.	53.4	.	.	.
COc1ccc(Cc2nc3ccc(C(=O)NC(C)C)cc3o2)cc1	.	.	.	.	.
CCn1c(COc2ccc(=O)n(-c3ccccc3)n2)nnc1SCc1ccccc1C	.	.	.	.	.
CC(=O)Nc1ccc(NC(=O)CSc2cn(CC(=O)N3CCOCC3)c3ccccc23)cc1	.	.	.	.	-69
CCCCCCCN1C(Nc2ccccc2)=NC[C@@H]1Cc1ccccc1	.	.	?	84	.
CCOC(=O)C1CCN(C(=O)C2CCN(C(=O)c3ccc([N+](=O)[O-])cc3)CC2)CC1	.	.	.	.	.
O=C(CSc1cn(Cc2ccccc2)c2ccccc12)Nc1nccs1	.	64.6	.	.	.
COC(=O)/C=C/C(=O)Nc1cccc(C(F)(F)F)c1	.	93	.	.	.
CSc1ccccc1-c1nnc(-c2ccc(Cl)cc2Cl)o1	.	54	.	.	.
Cc1ccc(CN(Cc2cccnc2)C(=O)CN2C(=O)COc3ccccc32)o1	.	.	55	.	.
CS/C(=N\S(=O)(=O)c1cccs1)Nc1ccc(F)c(Cl)c1	.	.	.	95	.
Cc1c(C(N)=O)sc2ncn(CC(=O)NCCc3ccccc3)c(=O)c12	.	.	.	.	.
CCOc1ccc(-c2cn(-c3ccc(OC)cc3)c(SC)n2)cc1	.	61.7	.	.	.
Cc1cc(Cl)nc(Cl)c1C(=O)NCc1ccc(Cl)cc1	.	.	.	.	.
C=CCNC(=S)N/N=C(\C)c1ccccn1	14	.	.	115	.
Cc1ccc(COn2c(-c3ccc(Cl)cc3)nc3ccc([N+](=O)[O-])cc32)cc1	.	.	.	.	.
CCOC(=O)c1c(-c2ccc(C)o2)csc1NC(=S)NC(=O)N(C)C	.	56	.	.	.
O=C(O)c1cccc(COc2ccccc2Cl)c1	.	.	.	.	-86.2
Oc1ccc(/C=N/Nc2ccc(C(F)(F)F)cn2)c(O)c1	14.8	.	.	100.4	.
O=C1C(Cl)=C(Nc2ccc3cn[nH]c3c2)C(=O)c2ccccc21	.	.	59.0	.	-89.8
CCCn1nnnc1NC(=O)c1ccc2ccccc2c1	.	.	.	116	.
CC(C)CCSc1nc(N)c(C#N)cc1C#N	.	.	67	.	.
CC(C)Cn1c(SCC#N)nc2ccccc2c1=O	.	.	.	.	.
Cc1ccccc1NC(=O)N1C2CCCC1CC(NC(=O)C1CC1)C2 (stereo not drawn)	.	.	.	.	-69.9
CC(=O)c1cc(C#N)c(SCCC(C)C)nc1C	.	.	.	.	.
Cc1cc(C)c(OCC(=O)Nc2nc(-c3ccccn3)cs2)c(C)c1	.	.	70	.	.
Brc1c(CSc2nc3ccccc3o2)nc2ncccn12	.	.	.	.	.
CC(Cc1ccccc1)N1C(=O)c2cccc([N+](=O)[O-])c2C1=O (stereo not drawn)	.	.	.	.	.

Source: PubChem
